Screening data deposited in PubChem by Johns Hopkins Ion Channel Center.
KCNK3 block: human KCNK3 channel inhibitors, primary screen, CHO cells, FluxOR thallium flux, B-score | FluxOR fluorescence; active compounds read low | B-score at 10 µM | hit rate 0.84% among 340,000;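 active means B-score under library mean minus 4 SD, starting fluorescence ratio at most library mean plus 5 SD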;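 further: more negative B-score means stronger inhibition of thallium flux through KCNK3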
KCNK9 block: KCNK9 potassium channel inhibitors, primary screen, HEK293 cells, thallium flux. AID 488922, 2010. Potassium channel subfamily K member 9 (Homo sapiens), Q9NPC2. hit rate 1.2% among 310,000. B-score at 10 µM. FluxOR thallium flux fluorescence; active compounds read low;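 active means ratio B-score over 3 SD below the library mean, with starting fluorescence within 5 SD of its mean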;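 further: negative B-score means less thallium flux so channel inhibition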
KCNQ1 act: potentiators or activators of KCNQ1 channel, primary screen, cell-based, thallium flux, high-throughput. B-score at 10 µM. hit rate 0.35% among 310,000. CHO-K1 KCNQ1, thallium flux FluxOR fluorescence; active compounds read high. AID 2648, 2010;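 active means fluorescence ratio B-score, a plate-corrected score, at least three library SD, with initial intensity B-score within 5 SD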
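Doses: Single concentration per compound, DMSO matched to controls | Test system: KCNQ1-transfected CHO-K1 cells | Timing: 90 min dye loading and 20 min compound exposure, both at room temperature | Measured by: Kinetic FluxOR thallium fluorescence, 10-s 1-Hz baseline, 110-s post-stimulus read | Medium: Assay buffer with matched DMSO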
hERG protect: hERG rescue from dofetilide block, primary screen, cell-based, CHO-hERG, FluxOR thallium flux, dofetilide IC70; Voltage-gated inwardly rectifying potassium channel KCNH2 (Homo sapiens), Q12809; dofetilide IC70 present; activation (rescue from dofetilide block), less the hit threshold, % at 10 µM; hit rate 0.51% among 310,000; AID 1511, 2009;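 active means activation above the mean of controls blocked by dofetilide plus 5 SD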;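 further: thallium influx through hERG after potassium depolarization seen as dye fluorescence rise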
KCNQ1 block: inhibitors of human KCNQ1 channel, primary screen, cell-based, thallium flux, high-throughput. Potassium voltage-gated channel subfamily KQT member 1 (Homo sapiens), P51787. CHO-K1 KCNQ1, FluxOR thallium flux fluorescence; active compounds read high. B-score at 10 µM. hit rate 1.3% among 310,000;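 active means compounds whose thallium flux B-score, printed positive for inhibition, exceeds three library SD while starting fluorescence stays within three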;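 further: channel opened by potassium depolarization with thallium stimulus after 20 min compound exposure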
KCNQ1 inh valid: KCNQ1 potassium channel inhibitors, confirmation, cell-based, Tl flux, duplicate. shares compounds with KCNQ1 block. KCNQ1 cell line, FluxOR thallium flux fluorescence. inhibition, % at 10 µM. hit rate 93% among 1,600. AID 588353, 2011;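 active means primary screen active, with duplicate mean exceeding buffer control mean plus 3 SD of buffer wells, cut at about 28% in these data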
CHO Tl flux: thallium flux effects in parental CHO cells, counter-screen for KCNQ1 inhibitor project, cell-based, Tl flux; AID 588366, 2011; shares compounds with KCNQ1 block; parental CHO-K1, FluxOR thallium flux fluorescence ratio; active compounds read low; zero means no signal rise above baseline; fluorescence ratio (Tl flux) at 10 µM; hit rate 21% among 1,600;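 active means mean of duplicate thallium-flux fluorescence ratios in parental host cells more than 5 SD below the buffer control mean, cut at about 0.38 in these data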;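 further: ratio is peak minus minimum fluorescence divided by baseline fluorescence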
KCNQ1 APC inh: KCNQ1 channel inhibitors, confirmation, orthogonal assay, cell-based, automated electrophysiology. KCNQ1-CHO cells, automated patch clamp current. calls only at 10 µM. hit rate 20% among 490. shares compounds with KCNQ1 block;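 active means KCNQ1 current drop exceeding 3 SD of negative control wells, seen in both duplicate runs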;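 further: steady state current during a 2 s step from -80 to +40 mV; negative values mean current inhibition and positive values mean potentiation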
KCNQ2 spec: KCNQ2 channel inhibition, selectivity assay for KCNQ1 inhibitor project, cell-based; shares compounds with KCNQ1 block; AID 651746, 2012; KCNQ2 cells, FluxOR thallium flux fluorescence; inhibition, % at 10 µM; hit rate 71% among 1,600;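 active means mean percent inhibition of the KCNQ2 thallium signal more than 5 SD above the buffer-only control wells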;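 further: KCNQ2 expressed in CHO cells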
KCNQ1-KCNE1 inh: KCNQ1/KCNE1 channel inhibition, selectivity assay for KCNQ1 inhibitor project, CHO-K1 cells, thallium flux, FluxOR; shares compounds with KCNQ1 block; AID 652147, 2013; FluxOR thallium flux fluorescence; inhibition, % at 10 µM; hit rate 77% among 1,600;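 active means mean percent inhibition of duplicate wells above the buffer-only control mean plus 3 SD of those controls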
Target sequence (P51787 whole entry, looked up): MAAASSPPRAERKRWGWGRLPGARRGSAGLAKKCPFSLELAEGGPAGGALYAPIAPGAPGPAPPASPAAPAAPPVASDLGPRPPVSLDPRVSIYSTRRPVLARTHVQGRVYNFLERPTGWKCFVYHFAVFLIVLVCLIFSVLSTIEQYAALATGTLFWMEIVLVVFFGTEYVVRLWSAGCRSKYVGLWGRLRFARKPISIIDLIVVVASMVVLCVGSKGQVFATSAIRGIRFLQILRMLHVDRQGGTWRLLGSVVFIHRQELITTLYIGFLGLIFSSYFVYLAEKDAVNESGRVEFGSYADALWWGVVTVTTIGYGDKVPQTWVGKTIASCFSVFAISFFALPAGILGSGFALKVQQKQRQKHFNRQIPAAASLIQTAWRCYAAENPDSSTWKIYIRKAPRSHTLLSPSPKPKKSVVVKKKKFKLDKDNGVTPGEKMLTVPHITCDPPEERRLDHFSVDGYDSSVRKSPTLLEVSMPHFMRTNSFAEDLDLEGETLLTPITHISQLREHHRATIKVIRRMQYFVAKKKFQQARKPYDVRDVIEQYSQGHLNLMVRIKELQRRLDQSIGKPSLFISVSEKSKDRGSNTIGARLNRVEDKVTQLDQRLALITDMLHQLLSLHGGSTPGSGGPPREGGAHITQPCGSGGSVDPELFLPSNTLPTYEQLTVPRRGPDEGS
A number is an active result; - = inactive; . = not tested or not shown; + = active, no number. A selection: hits, their analogues and other compounds. The true share with any hit is near 3.1%.

SMILES	KCNK3 block	KCNK9 block	KCNQ1 act	hERG protect	KCNQ1 block	KCNQ1 inh valid	CHO Tl flux	KCNQ2 spec	KCNQ1-KCNE1 inh	others
CCN1CCCC1CNC(=O)Cn1cc(C)c(=O)[nH]c1=O (stereo unspecified)	-	.	.	.	.	.	.	.	.
N#C/C(=C\c1coc2ccc(O)cc2c1=O)C(=O)Nc1nc2ccccc2s1	-	-	-	-	26	+	0.13	-	-
CC(NCC(=O)Nc1cc(S(=O)(=O)N2CCOCC2)ccc1Cl)c1ccc(Cl)cc1Cl (stereo unspecified)	-	-	-	-	7	70.0	-	60.3%	91.5%
CCOC(=O)c1sc2nc(C)nc(NCc3cccnc3)c2c1C	-	-	-	-	-	.	.	.	.
CC(NC(=O)c1cc(COc2ccc3ncccc3c2)on1)c1ccc(F)cc1 (stereo unspecified)	-	-	-	-	10	108	-	92%	92%	KCNQ1 APC inh=+
CN(Cc1ccccc1)S(=O)(=O)c1ccc(NS(=O)(=O)Cc2ccccc2)cc1	-	-	-	-	8	130.5	0.374	118.3%	92.5%
O=C(Nc1cccc(S(=O)(=O)N2CCCCC2)c1)Nc1ccc(Cl)cc1Cl	-	-	-	-	7	98.5	-	96.7%	69.5%	KCNQ1 APC inh=-
Cc1cccc(C)c1NC(=S)NCCSc1ccc(Cl)cc1	-	-	-	-	6	89.5	-	110.0%	95.5%	KCNQ1 APC inh=-
O=C(Nc1cc(S(=O)(=O)N2CCOCC2)ccc1Cl)c1cc([N+](=O)[O-])ccc1Cl	-	.	.	.	.	.	.	.	.
O=c1c2c(nc3n1CCCCC3)-c1ccccc1CC21CCCCC1	-	-	-	-	7	104	-	106%	88%	KCNQ1 APC inh=-
CC(=O)c1ccccc1NC(=O)c1ccc(N2CCCC2=O)cc1	-	-	-	-	-	.	.	.	.
CCOC(=O)C1CCN(S(=O)(=O)c2ccc(CNC(=O)c3ccccc3)s2)CC1	-	-	-	-	-	.	.	.	.
O=C(N/N=C/c1cccnc1)c1cc(Br)ccc1O	-	-	-	-	-	.	.	.	.
CC(C)(C)c1ccc(OCCC(=O)OCC(=O)N2c3ccccc3NC(=O)C2(C)C)cc1	-	-	-	-	7	120.5	0.291	140.3%	55.5%
CC(=O)Nc1ccc2nc3c(=O)n(C)c(=O)n(C)c3nc2c1	-	-	-	-	8	54.5	-	-	-
Cc1ccc(S(=O)(=O)N2[C@@H](c3cccc(Cl)c3)C(C(=O)O)=CC[C@H]2c2ccc(C(C)C)cc2)cc1	-	.	.	.	.	.	.	.	.
Nc1nc(N)nc(-c2cc(Cl)ccc2Cl)n1	-	-	-	-	-	.	.	.	.
CC(/C=N/NC(=O)c1ccncc1)=C\c1ccccc1	-	-	-	-	-	.	.	.	.
COC(=O)C1CCCCN1C(=O)c1cc(COc2cccc3cnccc23)on1 (stereo unspecified)	-	-	-	-	9	25	-	75%	-
Oc1ccccc1N1CCN(c2ncnc3scc(-c4ccccc4)c23)CC1	-	-8	-	-	6	112	-	91%	156%	KCNQ1 APC inh=-
CCN(CC)S(=O)(=O)c1ccc2oc(C(=O)NCC3COc4ccccc4O3)c(C)c2c1 (stereo unspecified)	-	-	-	-	8	96	-	81%	128%	KCNQ1 APC inh=-
Cc1cc(C)nc(N/N=C/c2sccc2C)n1	-	-	-	-	-	.	.	.	.
CCC(=O)Nc1ccc(Cl)c(-c2nc3ncccc3o2)c1	-	-	-	-	-	.	.	.	.
CCCN(CCC)C(=O)CC(c1ccccc1)c1ccc(C)cc1O (stereo unspecified)	-	-	-	-	-	.	.	.	.
CCSc1nnc(NC(=O)NC(CC)(C(F)(F)F)C(F)(F)F)s1	-	-	-	-	7	57	-	-	91%
SMILES	KCNK3 block	KCNK9 block	KCNQ1 act	hERG protect	KCNQ1 block	KCNQ1 inh valid	CHO Tl flux	KCNQ2 spec	KCNQ1-KCNE1 inh	others
CC(C)n1nccc1NC(=O)COC(=O)c1ccc(NC(N)=O)cc1	-	.	.	.	.	.	.	.	.
O=C(COc1ccccc1)Nc1ccccc1F	-	-	-	-	-	.	.	.	.
C=CCNc1nc2ccccc2nc1NS(=O)(=O)c1ccc(Cl)cc1	-	-	-	-	6	50	-	64%	-
CCC(C)Sc1cccc(-c2nc3ccc(Cl)cn3c2NCc2ccccc2)c1 (stereo unspecified)	-	-	-	-	-	.	.	.	.
COC(C(=O)Nc1ccnn1C1CCN(Cc2ccc(CO)o2)CC1)c1ccccc1 (stereo unspecified)	-	-	-	-	-	.	.	.	.
CN(C)C1=NC[C@H](Cc2ccccc2)N1CC1CCC(C(C)(C)C)CC1 (stereo partly specified)	-	-	-	-	7	97.5	-	111.3%	69.5%
COc1ccc(/C=N\NC(=O)c2ccccc2OC)cc1COc1ccccc1C	-	-	-	-	-	.	.	.	.
O=C(Nc1cccc(F)c1)N1CC=C(c2ccc(Cl)cc2)CC1	-	-	-	-	13	131.5	-	102.7%	168.5%	KCNQ1 APC inh=-
Cc1ccc(C)c(S(=O)(=O)C(C#N)c2nc3ccccc3nc2N2CCOCC2)c1 (stereo unspecified)	-	-	-	-	-	.	.	.	.
Cc1cccn2c(=O)nc(SCC(=O)N3N=C(c4cccs4)CC3c3ccc(F)cc3)nc12 (stereo unspecified)	-	-	-	-	-	.	.	.	.
CC(C)(C)c1ccc(C2=CSC3=NCCN23)cc1	-	-	-	-	7	43.0	-	-	46.5%
COc1cc(/C=C/c2nc(-c3ccccc3O)n[nH]2)cc(OC)c1OC	-	-	-	-	6	116.0	-	113.0%	190.0%
